Source: ChEMBL document CHEMBL1127556, “Synthesis and topical antiinflammatory and antiallergic activities of antioxidant o-aminophenol derivatives” (J Med Chem, 1994)
Values after ≈ are worked out from the molar mass of the structure shown.

How the values were obtained:
Mus musculus [1] = organism: Mus musculus; test: Inhibitory effects on delayed type hypersensitive reaction in mouse ears at a dose of 300 ug/site; type: functional
Summary of the method: (§1)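 ICR mice, 10 or 12 per group, sensitized by abdominal swabbing with 0.1 mL antigen in acetone (7% picryl chloride or 1% OXA). DTH response assessed in mouse ears.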

Oryctolagus cuniculus [2] = organism: Oryctolagus cuniculus; test: Compound was evaluated for primary irritation test by applying at the intact site and the average score was reported. Number of animals tested =6; type: toxicity, organism-based; conditions: rabbit, in vivo, topical_or_ocular
Summary of the method: (§2)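 Rabbit backs shaved and depilated; 0.5 g compound applied to four sites (two intact, two abraded) under gauze for 24 h. Sites examined grossly 24 and 72 h after removing covering; scored by Draize method.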

Rattus norvegicus [3] = organism: Rattus norvegicus; test: Inhibitory effects on passive cutaneous anaphylaxis in rats at a dose of 1 mg/site; type: functional
Summary of the method: (§3)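 Male SD rats, eight per group, sensitized intradermally at two dorsal sites with 0.05 mL anti-ovalbumin rat IgE serum diluted 1:8 in 0.9% saline. Compound applied topically to those sites 5 h before iv challenge 48 h later with 2 mg ovalbumin plus 5 mg Evans blue in 1 mL. Extravasated dye measured 30 min later; percent inhibition versus control group.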

Oryctolagus cuniculus [4] = organism: Oryctolagus cuniculus; test: Compound was evaluated for primary irritation test by applying at the abraded site and the average score was reported. Number of animals tested =6; type: toxicity, organism-based; conditions: rabbit, in vivo, topical_or_ocular; summary of the method: as §2
Mus musculus [5] = test: Inhibitory effects on arachidonic acid (AA) induced mouse ear edema at a dose of 100 ug/ear; type: functional
Summary of the method: (§4)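 Male ICR mice (30–40 g, 10–15 per group). Compound in 25 μL acetone/pyridine/water 97:2:1 with arachidonic acid (50 mg/mL) applied to inner surface of one ear. After 1 h, CO2 sacrifice, 6-mm disk punched, edema measured as change in wet weight versus controls.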

Rattus norvegicus [6] = organism: Rattus norvegicus; test: Evaluated for its antioxidative effect using the thiobarbituric acid (TBA) method in rat; type: functional
Summary of the method: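 Test sample in 67 mM phosphate buffer pH 7.4 mixed with 10% male Wistar rat (300–400 g) forebrain homogenate. Shaken 1 h at 37 °C, deproteinated with 20% TCA. Supernatant heated 10 min at 100 °C with 1.2% thiobarbiturate; absorbance read at 532 nm.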

Mus musculus [7] = test: Evaluated for its inhibitory effects on 12-O-tetradecanoylphorbol-13-acetate (TPA) -induced edema in mouse ear at a dose of 100 ug/site; type: functional
Summary of the method: (§5)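 Male ICR mice, 30–40 g, 10–15 per group. Test compound applied in 25 μL acetone/pyridine/water 97:2:1 containing TPA (200 μg/mL) to the inner surface of one ear. Killed with CO2 5 h later; 6-mm ear punch weighed wet for edema. ED50 taken from three-point dose titration curves.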

Oryctolagus cuniculus [8] = organism: Oryctolagus cuniculus; test: Compound was evaluated for primary irritation test by applying at the intact site and the average score was reported. Number of animals tested =6.; type: toxicity, organism-based; conditions: rabbit, in vivo, topical_or_ocular; summary of the method: as §2
Rattus norvegicus [9] = organism: Rattus norvegicus; test: Compound was evaluated for its inhibitory effects on passive cutaneous anaphylaxis in rats at a dose of 1 mg/site; type: functional; summary of the method: as §3
Rattus norvegicus [10] = organism: Rattus norvegicus; test: Compound was evaluated for its inhibitory effects on passive cutaneous anaphylaxis in rats at a dose of 2.5 mg/site; type: functional; summary of the method: as §3
Mus musculus [11] = organism: Mus musculus; test: Compound was evaluated for its inhibitory effects on delayed type hypersensitive reaction in mouse ears at a dose of 300 ug/site; type: functional; summary of the method: as §1
Mus musculus [12] = test: Compound was evaluated for its inhibitory effects on 12-O-tetradecanoylphorbol-13-acetate (TPA) -induced edema in mouse ear at a dose of 100 ug/site; type: functional; summary of the method: as §5
Mus musculus [13] = test: Compound was evaluated for its inhibitory effects on arachidonic acid (AA) induced mouse ear edema at a dose of 100 ug/ear; type: functional; summary of the method: as §4
Mus musculus [14] = test: Compound was evaluated for its inhibitory effects on 12-O-tetradecanoylphorbol-13-acetate -induced edema.
Mus musculus [15] = test: Compound was evaluated for its inhibitory effects on arachidonic acid induced ear edema at a dose of 100 (ug / ear)
Rattus norvegicus [16] = organism: Rattus norvegicus; test: Compound was evaluated for its inhibitory effects on passive cutaneous anaphylaxis in rats at a dose of 1 (mg / site).; type: functional; summary of the method: as §3
Rattus norvegicus [17] = organism: Rattus norvegicus; test: Compound was evaluated for its inhibitory effects on passive cutaneous anaphylaxis in rats at a dose of 2.5 (mg / site).; type: functional; summary of the method: as §3
Mus musculus [18] = organism: Mus musculus; test: Compound was evaluated for its effective dose to inhibit picryl chloride induced delayed type hypersensitivity.
Mus musculus [19] = organism: Mus musculus; test: Compound was evaluated for its effective dose to inhibit oxazolone- induced delayed type hypersensitivity

`Cc1ccc(O)c(NCCCN2CCC(C(O)(c3ccccc3)c3ccc(Cl)cc3)CC2)c1` (stereo unspecified) gave an Inhibition (Mus musculus [1]) of 80.4%, an Average score (Oryctolagus cuniculus [2]) of 0 and an Inhibition (Rattus norvegicus [3]) of 39.2%. For the same compound, the Average score (Oryctolagus cuniculus [4]) was 0, the Inhibition (Mus musculus [5]) was 43.7% and the IC50 (Rattus norvegicus [6]) was 0.041 mg/L (≈ 0.0882 µM). The Inhibition (Mus musculus [7]) was 97.5%.

Compound `CC(C)(C)c1ccc(O)c(NCCCN2CCN(C(c3ccccc3)c3ccc(Cl)cc3)CC2)c1` (stereo unspecified) has an Inhibition (Mus musculus [1]) of 60.6%, an Inhibition (Rattus norvegicus [3]) of 12.6% and an Inhibition (Mus musculus [5]) of 38%. The IC50 (Rattus norvegicus [6]) was 0.068 mg/L (≈ 0.138 µM) and the Inhibition (Mus musculus [7]) was 82.4%.

In the case of `Cc1ccc(O)c(N(C)CCCN2CCN(C(c3ccccc3)c3ccccc3)CC2)c1`, the IC50 (Rattus norvegicus [6]) is reported as 0.3 mg/L (≈ 0.698 µM) and the Inhibition (Mus musculus [7]) is reported as 50.9%.

`Cc1ccc(O)c(NCCCN2CCC(C(O)(c3ccccc3)c3ccccc3)CC2)c1` was tested, and the Average score (Oryctolagus cuniculus [8]) was 0, the Inhibition (Mus musculus [1]) was 77% and the Inhibition (Rattus norvegicus [3]) was 36.8%. It also gave an Average score (Oryctolagus cuniculus [4]) of 0, an Inhibition (Mus musculus [5]) of 61.5% and an IC50 (Rattus norvegicus [6]) of 0.029 mg/L (≈ 0.0673 µM). The Inhibition (Mus musculus [7]) was 89%.

Work on `Cc1ccc(O)c(N(CCCN2CCN(C(c3ccccc3)c3ccccc3)CC2)C(C)C)c1` yielded an IC50 (Rattus norvegicus [6]) of 0.29 mg/L (≈ 0.634 µM) and an Inhibition (Mus musculus [7]) of 42.6%.

`Cc1ccc(O)c(N(CCCN2CCN(C(c3ccc(F)cc3)c3ccc(F)cc3)CC2)C(C)C)c1` gave an IC50 (Rattus norvegicus [6]) of 1.2 mg/L (≈ 2.43 µM) and an Inhibition (Mus musculus [7]) of 24.2%.

Compound `Cc1ccc(O)c(NCCCN2CCC(OC(c3ccccc3)c3ccc(Cl)cc3)CC2)c1` (stereo unspecified) has an Inhibition (Mus musculus [1]) of 31.3%, an Inhibition (Rattus norvegicus [3]) of 26% and an Inhibition (Mus musculus [5]) of 53.6%. The IC50 (Rattus norvegicus [6]) was 0.084 mg/L (≈ 0.181 µM) and the Inhibition (Mus musculus [7]) was 86%.

For `Cc1ccc(O)c(NCCCN2CCCN(C(c3ccccc3)c3ccc(Cl)cc3)CC2)c1` (stereo unspecified), the Inhibition (Rattus norvegicus [3]) was 36.4%, the Inhibition (Mus musculus [5]) was 50.3% and the IC50 (Rattus norvegicus [6]) was 0.013 mg/L (≈ 0.028 µM). For the same compound, the Inhibition (Mus musculus [7]) was 87%.

`Cc1ccc(O)c(NCCCN2CCC(OC(c3ccccc3)c3ccccc3)CC2)c1` gave an Inhibition (Mus musculus [1]) of 28.1%, an Inhibition (Rattus norvegicus [9]) of 28.3% and an Inhibition (Mus musculus [5]) of 61.8%. The IC50 (Rattus norvegicus [6]) was 0.036 mg/L (≈ 0.0836 µM).

For `CC(C(=O)O)c1ccc(C(=O)c2cccs2)cc1` (stereo unspecified) [SUPROFEN], the Inhibition (Rattus norvegicus [3]) was -0.7%, the Inhibition (Rattus norvegicus [10]) was 16.9% and the ED50 (Mus musculus [11]) was greater than 300 mg/L. For the same compound, the ED50 (Mus musculus [12]) was 123.2 mg/L (≈ 473 µM) and the ED50 (Mus musculus [13]) was 15.4 mg/L (≈ 59.2 µM).

`Cc1ccc(O)c(NCCN2CCN(C(c3ccccc3)c3ccccc3)CC2)c1` showed an Inhibition (Mus musculus [1]) of 62%, an Inhibition (Rattus norvegicus [3]) of 32.8% and an Inhibition (Mus musculus [5]) of 48.1%. It also gave an IC50 (Rattus norvegicus [6]) of 0.045 mg/L (≈ 0.112 µM) and an Inhibition (Mus musculus [7]) of 75.3%.

`C[C@]12CCC(=O)C=C1CCC1[C@@H]2[C@@H](O)C[C@@]2(C)[C@H]1CC[C@]2(O)C(=O)CO` (single isomer, unassigned) [HYDROCORTISONE] gave an ED50 (Mus musculus [14]) of 6.69 mg/L (≈ 18.5 µM), an ED50 (Mus musculus [15]) of 3.09 mg/L (≈ 8.52 µM) and an Inhibition (Rattus norvegicus [16]) of 6.99%. The Inhibition (Rattus norvegicus [17]) was -16.4%, the ED50 (Mus musculus [18]) was 1.2 mg/L (≈ 3.31 µM) and the ED50 (Mus musculus [19]) was 3.43 mg/L (≈ 9.46 µM).

`Cc1ccc(O)c(N(CCCN2CCN(C(c3ccc(Cl)cc3)c3ccc(Cl)cc3)CC2)C(C)C)c1` showed an IC50 (Rattus norvegicus [6]) of 2.2 mg/L (≈ 4.18 µM) and an Inhibition (Mus musculus [7]) of 26.4%.
